Ten compounds from paper PMC10433355 (ACS Omega, 2023) can be followed below.

One may read the IC50 as the point on the concentration scale where inhibition reaches its midpoint. By CC50 is commonly meant the concentration at which the toxic effect on the cells reaches its halfway point.

One series relates to MCF-7. The series can be described thus: MTS assay, breast carcinoma MCF-7. The series is classed as cell-based. The note with it: Homo sapiens, MCF7, 72 h, read-out: IC50 MCF-7. Summed up: (§1)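 Cells grown in RPMI 1640 with 10% FBS, 1% penicillin/streptomycin and 1% L-glutamine, trypsinised and counted by hemocytometer. Seeded at 1 × 10^3 cells/well and left 24 h at 37 °C. Test compound added at 300, 100, 50 and 10 µM for 72 h at 37 °C, then removed. […] Triplicate, mean ± SD.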
(Tetrazolium dyes change colour on reduction, which living cells bring about.)

The subject of another series is Hep3B. The series can be described thus: MTS assay, hepatocellular carcinoma Hep3B. It is filed as cell-based. The note with it: Homo sapiens, 72 h, read-out: IC50 Hep3B. The essentials:
as §1

Another series deals with B16F1. In words: MTS assay, melanoma B16F1. The series is classed as cell-based. The note with it: Mus musculus, B16-F1, 72 h, read-out: IC50 B16F1. The essentials:
as §1

The next series deals with COLO205. The series can be described thus: MTS assay, colon adenocarcinoma COLO205. The note with it: Homo sapiens, COLO 205, 72 h, read-out: IC50 COLO205. The series is classed as cell-based. The essentials:
as §1

The next series addresses T1, COX-1 (Ovis aries, UniProt P05979).
T1 sequence (P05979 25-600): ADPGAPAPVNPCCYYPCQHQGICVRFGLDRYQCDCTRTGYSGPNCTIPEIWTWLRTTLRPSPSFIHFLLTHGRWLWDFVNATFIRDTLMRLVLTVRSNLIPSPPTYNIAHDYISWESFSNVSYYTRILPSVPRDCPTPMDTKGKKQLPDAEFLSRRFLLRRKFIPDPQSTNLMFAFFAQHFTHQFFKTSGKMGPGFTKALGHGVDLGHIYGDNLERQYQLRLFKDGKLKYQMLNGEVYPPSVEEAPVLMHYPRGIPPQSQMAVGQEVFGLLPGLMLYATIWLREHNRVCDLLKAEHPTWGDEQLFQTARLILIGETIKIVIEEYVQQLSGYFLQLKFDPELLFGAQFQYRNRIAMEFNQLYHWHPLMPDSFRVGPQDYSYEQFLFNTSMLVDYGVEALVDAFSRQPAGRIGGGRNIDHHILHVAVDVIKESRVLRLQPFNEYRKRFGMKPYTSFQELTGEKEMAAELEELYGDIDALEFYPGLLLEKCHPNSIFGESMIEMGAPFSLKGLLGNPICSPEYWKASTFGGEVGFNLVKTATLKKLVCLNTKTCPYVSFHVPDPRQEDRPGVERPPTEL
In words: In vitro COX-1 inhibition assay. The series is classed as biochemical, ovine.

The next series concerns the target T2, human recombinant COX-2 (Homo sapiens, UniProt P35354).
T2 sequence (P35354 18-604): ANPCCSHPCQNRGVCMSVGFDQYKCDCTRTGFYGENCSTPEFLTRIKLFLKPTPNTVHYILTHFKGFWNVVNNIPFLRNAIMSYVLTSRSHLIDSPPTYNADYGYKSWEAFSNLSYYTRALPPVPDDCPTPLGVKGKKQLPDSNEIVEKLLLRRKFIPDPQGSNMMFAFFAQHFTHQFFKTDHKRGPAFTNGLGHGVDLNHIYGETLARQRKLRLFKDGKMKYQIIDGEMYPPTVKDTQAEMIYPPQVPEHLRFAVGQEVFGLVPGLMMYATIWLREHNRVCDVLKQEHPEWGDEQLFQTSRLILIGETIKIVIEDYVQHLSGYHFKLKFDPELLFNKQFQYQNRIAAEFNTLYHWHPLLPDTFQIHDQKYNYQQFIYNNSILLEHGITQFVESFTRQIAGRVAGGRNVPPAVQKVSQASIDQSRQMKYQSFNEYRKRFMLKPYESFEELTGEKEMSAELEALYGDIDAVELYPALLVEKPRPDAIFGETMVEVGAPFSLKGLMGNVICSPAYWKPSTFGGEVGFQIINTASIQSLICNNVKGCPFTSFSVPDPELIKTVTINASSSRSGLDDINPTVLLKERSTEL
In words: In vitro COX-2 inhibition assay. The series is classed as biochemical. The note with it: for SI (selectivity index / selectivity ratio): IC50 COX-1 divided by IC50 COX-2; for IC50: IC50 COX-2.

A further series concerns CaCo-2. The series can be described thus: MTS assay, colorectal adenocarcinoma Caco-2. The series is classed as cell-based. The note with it: Homo sapiens, Caco-2, 72 h, read-out: IC50 CaCo-2. The essentials: as §1
Series [1] is described as follows: MTS cytotoxicity assay, normal cell line LX-2. The series is classed as cell-based. The note with it: human, LX-2 cells (normal cell line), CC50 LX-2, normal cell line. Summed up: (§2)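 LX-2 cells seeded at 1 × 10^3 cells/well and left 24 h at 37 °C. Exposed to test compound at 300, 100, 50 and 10 µM for 72 h at 37 °C, with 5-FU as positive control. […] Triplicate, mean ± SD.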

In a further series the test system is HeLa. The series can be described thus: MTS assay, cervical adenocarcinoma HeLa. The series is classed as cell-based. The note with it: Homo sapiens, 72 h, read-out: IC50 HeLa. The essentials: as §1
The test system of another series is HepG2. In words: MTS assay, hepatocellular carcinoma HepG2. The series is classed as cell-based. The note with it: Homo sapiens, HepG2, 72 h, read-out: IC50 HepG2. Summed up:
as §1

The test system of a further series is Hek293t cells. The series can be described thus: MTS cytotoxicity assay, normal cell line Hek293t. The series is classed as cell-based. The note with it: read-out: CC50 Hek293t, 72 h. The essentials: as §1
Another series relates to LX-2 cells. The series can be described thus: MTS cytotoxicity assay, normal cell line LX-2. The series is classed as cell-based. The note with it: read-out: CC50 LX-2, normal cell line. Summed up:
as §2

“And” between values parts separate entries of the source, which are not always exact repeats. Equal entries are not always repeated. Where only a bound is given, the exact number is not on record here.

In the case of `COc1cccc(-c2nc(C)c(C(=O)Nc3cc(OC)c(OC)c(OC)c3)s2)c1` [2a, 2-(3-Methoxyphenyl)-4-methyl-N-(3,4,5-trimethoxyphenyl)thiazole-5-carboxamide], the IC50 was over 300 µM in the series with MCF-7; over 300 µM in the series on Hep3B; over 300 µM in the series with B16F1; over 300 µM in the series on COLO205; 2.65 ± 0.78 µM against COX-1; 0.95 µM and 0.958 µM at human recombinant COX-2. Besides, the 50% inhibitory concentration (IC50) in the series on CaCo-2 was over 300 µM; with HeLa it was over 300 µM; in the series with HepG2, 60.8 ± 2.76 µM. Besides, at human recombinant COX-2, the “SI (selectivity index / selectivity ratio)” value is 2.766 and 2.76. The CC50 at 72 h in series [1] is over 300 µM.

For the compound `COc1cccc(-c2nc(C)c(C(=O)Nc3ccc(C(C)(C)C)cc3)s2)c1` [2b, N-(4-(tert-Butyl)phenyl)-2-(3-methoxyphenyl)-4-methylthiazole-5-carboxamide], the IC50 in the series with MCF-7 is over 300 µM; in the series on Hep3B, over 300 µM; in the series with B16F1 it was 74.2 ± 2.44 µM; in the series on COLO205, 30.8 ± 0.49 µM; against COX-1, 0.239 ± 0.18 µM; at human recombinant COX-2, 0.19 µM and 0.191 µM. The half-maximal inhibitory concentration (IC50) with CaCo-2, with HeLa and in the series with HepG2 was over 300 µM throughout. In addition, the CC50 with Hek293t cells amounted to 117 ± 2.05 µM. Moreover, on human recombinant COX-2, the “SI (selectivity index / selectivity ratio)” value was 1.251. The CC50 at 72 h in [1] was 203.7 ± 1.89 µM.

For the compound `COc1cccc(-c2nc(C)c(C(=O)Nc3ccc(OC)c(OC)c3)s2)c1` [2c, N-(3,4-Dimethoxyphenyl)-2-(3-methoxyphenyl)-4-methylthiazole-5-carboxamide], the concentration for half-maximal inhibition (IC50) with MCF-7 was over 300 µM; in the series with Hep3B it was over 300 µM; in the series with B16F1, over 300 µM; with COLO205, over 300 µM; at COX-1, 0.278 ± 0.02 µM; on human recombinant COX-2, 2.91 ± 1.08 µM. Besides, the IC50 with CaCo-2, in the series on HeLa and in the series on HepG2 was over 300 µM throughout. The “SI (selectivity index / selectivity ratio)” value at human recombinant COX-2 is listed as 0.095. Further, the CC50 at 72 h in [1] was over 300 µM.

Take `COc1cc(NC(=O)c2sc(-c3cccc(OC)c3)nc2C)cc(OC)c1` [2d, N-(3,5-Dimethoxyphenyl)-2-(3-methoxyphenyl)-4-methylthiazole-5-carboxamide]: the IC50 in the series on MCF-7 was 144 ± 2.03 µM; in the series with Hep3B, over 300 µM; in the series with B16F1, over 300 µM; with COLO205 it was over 300 µM; at COX-1, 1.57 ± 0.8 µM; on human recombinant COX-2, 2.3 ± 0.25 µM. Besides, the IC50 in the series with CaCo-2, in the series with HeLa and in the series on HepG2 was over 300 µM throughout. For the same compound, the “SI (selectivity index / selectivity ratio)” value at human recombinant COX-2 amounted to 0.685. Besides, the CC50 at 72 h in series [1] is over 300 µM.

Take `COc1cccc(-c2nc(C)c(C(=O)Nc3ccc(SC)cc3)s2)c1` [2e, 2-(3-Methoxyphenyl)-4-methyl-N-(4-(methylthio)phenyl)thiazole-5-carboxamide]: the IC50 in the series with MCF-7 was 163 ± 2.88 µM; in the series on Hep3B, 202.1 ± 1.99 µM; in the series on B16F1, over 300 µM; in the series on COLO205, over 300 µM; against COX-1, 1.53 ± 0.92 µM; on human recombinant COX-2 it was 2.12 ± 1.48 µM. For the same compound, the IC50 is over 300 µM in the series on CaCo-2, 223 ± 2.58 µM in the series with HeLa and over 300 µM in the series on HepG2. Further, the “SI (selectivity index / selectivity ratio)” value on human recombinant COX-2 came to 0.723. Moreover, in series [1], the half-maximal cytotoxic concentration (CC50) at 72 h was over 300 µM.

Consider `COc1cccc(-c2nc(C)c(C(=O)Nc3ccccc3)s2)c1` [2f, 2-(3-Methoxyphenyl)-4-methyl-N-phenylthiazole-5-carboxamide], for which the IC50 is over 300 µM in the series on MCF-7; over 300 µM in the series with Hep3B; over 300 µM in the series with B16F1; over 300 µM in the series with COLO205; 2.06 ± 1.21 µM against COX-1; 3.26 ± 1.02 µM at human recombinant COX-2. Also, the half-maximal inhibitory concentration (IC50) in the series on CaCo-2, in the series with HeLa and with HepG2 was over 300 µM throughout. In addition, the “SI (selectivity index / selectivity ratio)” value at human recombinant COX-2 is listed as 0.630. The same compound gave a cytotoxic concentration (CC50) at 72 h in series [1] of over 300 µM.

Consider `COc1cccc(-c2nc(C)c(C(=O)Nc3cc(OC)ccc3OC)s2)c1` [2h, N-(2,5-Dimethoxyphenyl)-2-(3-methoxyphenyl)-4-methylthiazole-5-carboxamide], for which the concentration for half-maximal inhibition (IC50) with MCF-7 was over 300 µM; in the series on Hep3B, over 300 µM; in the series with B16F1 it was over 300 µM; in the series with COLO205 it was over 300 µM; on COX-1, 0.335 ± 0.19 µM; on human recombinant COX-2, 1.23 ± 0.85 µM. Also, the IC50 with CaCo-2 is over 300 µM; in the series on HeLa, 250.8 ± 2.42 µM; with HepG2, over 300 µM. Besides, the “SI (selectivity index / selectivity ratio)” value on human recombinant COX-2 was 0.272. Also, the CC50 at 72 h in series [1] was over 300 µM.

For `COc1cccc(-c2nc(C)c(C(=O)Nc3ccc(Oc4ccccc4OC)cc3)s2)c1` [2i, N-(4-(2-Methoxyphenoxy)phenyl)-2-(3-methoxyphenyl)-4-methylthiazole-5-carboxamide], the IC50 was over 300 µM in the series with MCF-7; over 300 µM with Hep3B; over 300 µM in the series on B16F1; over 300 µM in the series on COLO205; 2.11 ± 1.08 µM against COX-1; 3.24 ± 1.11 µM at human recombinant COX-2. Further, the IC50 with CaCo-2, in the series on HeLa and in the series with HepG2 was over 300 µM in each case. The “SI (selectivity index / selectivity ratio)” value at human recombinant COX-2 was 0.651. In series [1], this compound registered a CC50 at 72 h of over 300 µM.

In the case of `COc1cccc(-c2nc(C)c(C(=O)Nc3cccc(C(F)(F)F)c3)s2)c1` [2j, 2-(3-Methoxyphenyl)-4-methyl-N-(3-(trifluoromethyl)phenyl)thiazole-5-carboxamide], the IC50 was over 300 µM in the series with MCF-7; 299.2 ± 2.05 µM in the series with Hep3B; over 300 µM in the series on B16F1; over 300 µM in the series on COLO205; 1.44 ± 0.51 µM against COX-1; 0.957 ± 0.17 µM on human recombinant COX-2. The IC50 with CaCo-2, in the series with HeLa and with HepG2 was over 300 µM throughout. Also, on human recombinant COX-2, the “SI (selectivity index / selectivity ratio)” value is given as 1.507. In [1], this compound returned a half-maximal cytotoxic concentration (CC50) at 72 h of over 300 µM.

For `O=c1[nH]cc(F)c(=O)[nH]1` [5-FU, reference compound], the results for the cytotoxic concentration (CC50) with Hek293t cells and with LX-2 cells were 4.06 ± 1.82 µM and 8.45 ± 2.02 µM, respectively.
